{"data": "Measurements pooled from the literature", "target": "Carbonic anhydrase 1 (CA1, Homo sapiens, UniProt P00915)", "observed": "enzyme activity", "mode": "inhibitor", "note": "Protocols differ between the studies behind these lines."}
{"Structure (SMILES)": "O=C(OCc1cn(-c2ccc(Cl)cc2)nn1)c1ccc(=O)oc1", "assay": "stopped-flow", "Ki [µM]": "> 100"}
{"Structure (SMILES)": "N#CSCc1cc(=O)oc2cc(O)ccc12", "assay": "stopped-flow", "Ki [µM]": "> 100"}
{"Structure (SMILES)": "O=C(OC1CCCCC1)c1ccc(=O)oc1", "assay": "stopped-flow", "Ki [µM]": "> 100"}
{"Structure (SMILES)": "COc1cc(C)c(/C=C/C(C)=C/C=C/C(C)=C/C(=O)O)c(C)c1C", "Ki [µM]": 7.68}
{"Structure (SMILES)": "C[n+]1cc(C(=O)[O-])ccc1O", "assay": "stopped-flow", "Ki [µM]": "> 100"}
{"Structure (SMILES)": "NS(=O)(=O)c1nnc(NC(=O)CCC2CCCCO2)s1 (centres unmarked)", "assay": "stopped-flow", "Ki [µM]": 0.75}
{"Structure (SMILES)": "OCCOCCN1CCN(C(c2ccccc2)c2ccc(Cl)cc2)CC1 (centres unmarked)", "Ki [µM]": 10.3}
{"Structure (SMILES)": "NCCCC(=O)Nc1nnc(S(N)(=O)=O)s1", "assay": "stopped-flow", "Ki [µM]": 0.155}
{"Structure (SMILES)": "COc1ccc(OC(=O)c2ccc(=O)oc2)cc1", "assay": "stopped-flow", "Ki [µM]": "> 100"}
{"Structure (SMILES)": "CC(C)(C)CCC(=O)Nc1nnc(S(N)(=O)=O)s1", "assay": "stopped-flow", "Ki [µM]": 0.267}
{"Structure (SMILES)": "OC(Cn1cncn1)(Cn1cncn1)c1ccc(F)cc1F", "Ki [µM]": 7.56}
{"Structure (SMILES)": "Cc1cc(=O)oc2cc(OCCCCSC#N)ccc12", "assay": "stopped-flow", "Ki [µM]": "> 100"}
{"Structure (SMILES)": "O=C(O)c1cccc(=O)o1", "assay": "stopped-flow", "Ki [µM]": "> 100"}
{"Structure (SMILES)": "COc1ccnc(C[S+]([O-])c2nc3ccc(OC(F)F)cc3[nH]2)c1OC (centres unmarked)", "Ki [µM]": 7.16}
{"Structure (SMILES)": "Cc1ccccc1CC(=O)Nc1nnc(S(N)(=O)=O)s1", "assay": "stopped-flow", "Ki [µM]": 0.0518}
{"Structure (SMILES)": "Cn1cnc([N+](=O)[O-])c1Sc1ncnc2nc[nH]c12", "Ki [µM]": 12.4}
{"Structure (SMILES)": "CC1(C)CCN(CC(=O)Nc2nnc(S(N)(=O)=O)s2)CC1", "assay": "stopped-flow", "Ki [µM]": 0.0541}
{"Structure (SMILES)": "O=C(Oc1ccc(Cl)cc1)c1ccc(=O)oc1", "assay": "stopped-flow", "Ki [µM]": "> 100"}
{"Structure (SMILES)": "CC1CCCC(C(=O)Nc2nnc(S(N)(=O)=O)s2)C1 (centres unmarked)", "assay": "stopped-flow", "Ki [µM]": 0.0827}
{"Structure (SMILES)": "CC(C)[C@H](N)C(=O)OCCOCn1cnc2c(=O)[nH]c(N)nc21", "Ki [µM]": 8.7}
